ChEMBL document CHEMBL4616606, “New compounds for a good old class: Synthesis of two Β-lactam bearing cephalosporins and their evaluation with a multidisciplinary approach” (Bioorg Med Chem, 2020)

How the values were obtained:
Salmonella typhimurium = assay: Antimicrobial activity against Salmonella enterica LT2 ATCC 700720 by CLSI method; format: functional, Salmonella enterica subsp. enterica serovar Typhimurium; details: for MIC50 / MIC: Salmonella enterica, LT2 ATCC 700720; for MIC: read-out: MIC100
Bacillus subtilis = assay: Antimicrobial activity against Bacillus subtilis by CLSI method; format: functional; details: for MIC50 / MIC: Bacillus subtilis; for MIC: read-out: MIC100
MRC5 [1] = assay: Cytotoxicity against human MRC5 cells assessed as reduction in cell viability at 0.5 to 25 ug/ml after 24 hrs by MTT assay; format: cell-based; details: mrc5, 24 h
How it was run: (§1)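 MTT colorimetric viability test; human embryonic lung MRC5 cells or human lung cancer Calu-1 cells exposed 24 h to compound over 0.5–50 µg/ml; DMSO vehicle up to 0.4% v/v. Two or three independent experiments, each in triplicate, reported as mean ± SD.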

Staphylococcus aureus = assay: Antimicrobial activity against Staphylococcus aureus by CLSI method; format: functional; details: for MIC50 / MIC: Staphylococcus aureus; for MIC: read-out: MIC100
Escherichia coli = assay: Antimicrobial activity against Escherichia coli JM107 by CLSI method; format: functional; details: for MIC50 / MIC: Escherichia coli, JM107; for MIC: read-out: MIC100
Calu-1 = assay: Cytotoxicity against human Calu1 cells assessed as reduction in cell viability at 50 ug/ml after 24 hrs by MTT assay; format: cell-based; details: calu-1, 24 h; how it was run: as §1
MRC5 [2] = assay: Cytotoxicity against human MRC5 cells assessed as reduction in cell viability at 25 ug/ml after 24 hrs by MTT assay; format: cell-based; details: mrc5, 24 h; how it was run: as §1

For `COc1ccc(N2C(=O)C(CCCCCC(=O)N[C@@H]3C(=O)N4C(C(=O)[O-])=C(COC(C)=O)CS[C@H]34)C2c2ccccc2)cc1.[Na+]` (mixture of isomers), the MLD (Salmonella typhimurium) was >256 µg/mL, the MIC50 (Salmonella typhimurium) was > 256 µg/mL and the MIC (Salmonella typhimurium) was > 256 µg/mL. For the same compound, the MLD (Bacillus subtilis) was “>=0.75 ug ml-1”, the MIC50 (Bacillus subtilis) was < 0.12 µg/mL and the MIC (Bacillus subtilis) was 0.25 to 0.35 µg/mL. For the same compound, the Activity (MRC5 [1]) was “Non-Toxic”, the MLD (Staphylococcus aureus) was “>=1.75 - 2 ug ml-1” and the MIC50 (Staphylococcus aureus) was 0.75 µg/mL. The MIC (Staphylococcus aureus) was 1.75 µg/mL, the MLD (Escherichia coli) was >256 µg/mL and the MIC50 (Escherichia coli) was > 256 µg/mL. The MIC (Escherichia coli) was > 256 µg/mL.
With `COc1ccc(N2C(=O)C(CC(=O)N[C@@H]3C(=O)N4C(C(=O)[O-])=C(COC(C)=O)CS[C@H]34)C2c2ccc(Cl)cc2)cc1.[Na+]` (mixture of isomers) the MLD (Salmonella typhimurium) was >256 µg/mL, the MIC50 (Salmonella typhimurium) was > 256 µg/mL and the MIC (Salmonella typhimurium) was > 256 µg/mL. For the same compound, the MLD (Bacillus subtilis) was >256 µg/mL, the MIC50 (Bacillus subtilis) was < 4 µg/mL and the MIC (Bacillus subtilis) was 32 µg/mL. The Activity (MRC5 [1]) was “Non-Toxic”, the MLD (Staphylococcus aureus) was >32 µg/mL and the MIC50 (Staphylococcus aureus) was 4 to 8 µg/mL. For the same compound, the MIC (Staphylococcus aureus) was 32 µg/mL, the MLD (Escherichia coli) was >256 µg/mL and the MIC50 (Escherichia coli) was > 256 µg/mL. For the same compound, the MIC (Escherichia coli) was > 256 µg/mL.
In the case of `CO/N=C(\C(=O)N[C@@H]1C(=O)N2C(C(=O)O)=C(CSc3nc(=O)c(=O)[nH]n3C)CS[C@H]12)c1csc(N)n1.[Na+]`, the MLD (Salmonella typhimurium) is reported as “>=2 ug ml-1”, the MIC50 (Salmonella typhimurium) is reported as < 0.25 µg/mL and the MIC (Salmonella typhimurium) is reported as 0.25 µg/mL. The MLD (Bacillus subtilis) was “>=1 ug ml-1”, the MIC50 (Bacillus subtilis) was < 0.25 µg/mL and the MIC (Bacillus subtilis) was 0.75 µg/mL. The MLD (Staphylococcus aureus) was >7 µg/mL, the MIC50 (Staphylococcus aureus) was 2 to 4 µg/mL and the MIC (Staphylococcus aureus) was 5.5 µg/mL. For the same compound, the MLD (Escherichia coli) was >1 µg/mL, the MIC50 (Escherichia coli) was < 0.25 µg/mL and the MIC (Escherichia coli) was 0.25 µg/mL.
For `CC(=O)OCC1=C(C(=O)[O-])N2C(=O)[C@@H](NC(=O)CCC3C(=O)N(c4ccc(C)c(C)c4)C3c3ccccc3)[C@H]2SC1.[Na+]` (mixture of isomers), the MLD (Salmonella typhimurium) was >256 µg/mL, the MIC50 (Salmonella typhimurium) was > 256 µg/mL and the MIC (Salmonella typhimurium) was > 256 µg/mL. The MLD (Bacillus subtilis) was 64 µg/mL, the MIC50 (Bacillus subtilis) was ≤ 1 µg/mL and the MIC (Bacillus subtilis) was 2 µg/mL. For the same compound, the Activity (MRC5 [1]) was “Non-Toxic”, the MLD (Staphylococcus aureus) was >16 µg/mL and the MIC50 (Staphylococcus aureus) was 1 µg/mL. The MIC (Staphylococcus aureus) was 4 to 6 µg/mL, the MLD (Escherichia coli) was >256 µg/mL and the MIC50 (Escherichia coli) was > 256 µg/mL. The MIC (Escherichia coli) was > 256 µg/mL.
With `CC(=O)OCC1=C(C(=O)[O-])N2C(=O)[C@@H](NC(=O)CCCCCC3C(=O)N(c4ccccc4)C3c3ccccc3)[C@H]2SC1.[Na+]` (mixture of isomers) the MLD (Salmonella typhimurium) was >256 µg/mL, the MIC50 (Salmonella typhimurium) was > 256 µg/mL and the MIC (Salmonella typhimurium) was > 256 µg/mL. The Activity (Calu-1) was “Toxic”, the MLD (Bacillus subtilis) was >32 µg/mL and the MIC50 (Bacillus subtilis) was < 0.25 µg/mL. The MIC (Bacillus subtilis) was 0.5 µg/mL, the Activity (MRC5 [1]) was “Non-Toxic” and the MLD (Staphylococcus aureus) was >4 µg/mL. The MIC50 (Staphylococcus aureus) was 1.5 to 2 µg/mL, the MIC (Staphylococcus aureus) was 3.5 to 4 µg/mL and the MLD (Escherichia coli) was >256 µg/mL. For the same compound, the MIC50 (Escherichia coli) was > 256 µg/mL and the MIC (Escherichia coli) was > 256 µg/mL.
For `CC(=O)OCC1=C(C(=O)[O-])N2C(=O)[C@@H](NC(=O)CC3C(=O)N(c4ccc(C)c(C)c4)C3c3ccccc3)[C@H]2SC1.[Na+]` (mixture of isomers), the MLD (Salmonella typhimurium) was >256 µg/mL, the MIC50 (Salmonella typhimurium) was > 256 µg/mL and the MIC (Salmonella typhimurium) was > 256 µg/mL. For the same compound, the MLD (Bacillus subtilis) was “>=3.5 ug ml-1”, the MIC50 (Bacillus subtilis) was < 0.25 µg/mL and the MIC (Bacillus subtilis) was 3.5 µg/mL. For the same compound, the MLD (Staphylococcus aureus) was >16 µg/mL, the MIC50 (Staphylococcus aureus) was > 1 µg/mL and the MIC (Staphylococcus aureus) was 4 to 8 µg/mL. For the same compound, the MLD (Escherichia coli) was >256 µg/mL, the MIC50 (Escherichia coli) was > 256 µg/mL and the MIC (Escherichia coli) was > 256 µg/mL. The Activity (MRC5 [2]) was 20%.
For `COc1ccc(N2C(=O)C(CC(=O)N[C@@H]3C(=O)N4C(C(=O)[O-])=C(COC(C)=O)CS[C@H]34)C2c2ccc([N+](=O)[O-])cc2)cc1.[Na+]` (mixture of isomers), the MLD (Salmonella typhimurium) was >256 µg/mL, the MIC50 (Salmonella typhimurium) was > 256 µg/mL and the MIC (Salmonella typhimurium) was > 256 µg/mL. For the same compound, the MLD (Bacillus subtilis) was >256 µg/mL, the MIC50 (Bacillus subtilis) was 8 µg/mL and the MIC (Bacillus subtilis) was 32 µg/mL. The Activity (MRC5 [1]) was “Non-Toxic”, the MLD (Staphylococcus aureus) was >32 µg/mL and the MIC50 (Staphylococcus aureus) was 4 to 8 µg/mL. The MIC (Staphylococcus aureus) was 32 µg/mL, the MLD (Escherichia coli) was >256 µg/mL and the MIC50 (Escherichia coli) was > 256 µg/mL. The MIC (Escherichia coli) was > 256 µg/mL.
For `CC(=O)OCC1=C(C(=O)[O-])N2C(=O)[C@@H](NC(=O)CCC3C(=O)N(c4ccccc4)C3c3ccccc3)[C@H]2SC1.[Na+]` (mixture of isomers), the MLD (Salmonella typhimurium) was >256 µg/mL, the MIC50 (Salmonella typhimurium) was > 256 µg/mL and the MIC (Salmonella typhimurium) was > 256 µg/mL. For the same compound, the Activity (Calu-1) was “Toxic”, the MLD (Bacillus subtilis) was >32 µg/mL and the MIC50 (Bacillus subtilis) was < 0.25 µg/mL. The MIC (Bacillus subtilis) was 1 µg/mL, the Activity (MRC5 [1]) was “Non-Toxic” and the MLD (Staphylococcus aureus) was “>=3 ug ml-1”. For the same compound, the MIC50 (Staphylococcus aureus) was 0.25 to 0.5 µg/mL, the MIC (Staphylococcus aureus) was 2.5 µg/mL and the MLD (Escherichia coli) was >256 µg/mL. For the same compound, the MIC50 (Escherichia coli) was > 256 µg/mL and the MIC (Escherichia coli) was > 256 µg/mL.
`CC(=O)OCC1=C(C(=O)[O-])N2C(=O)[C@@H](NC(=O)CC3C(=O)N(c4ccccc4)C3c3ccccc3)[C@H]2SC1.[Na+]` (mixture of isomers) was tested, and the MLD (Salmonella typhimurium) was >256 µg/mL, the MIC50 (Salmonella typhimurium) was > 256 µg/mL and the MIC (Salmonella typhimurium) was > 256 µg/mL. The MLD (Bacillus subtilis) was >2.5 µg/mL, the MIC50 (Bacillus subtilis) was < 0.25 µg/mL and the MIC (Bacillus subtilis) was 2.5 µg/mL. For the same compound, the MLD (Staphylococcus aureus) was >3 µg/mL, the MIC50 (Staphylococcus aureus) was 0.75 µg/mL and the MIC (Staphylococcus aureus) was 2.5 µg/mL. The MLD (Escherichia coli) was >256 µg/mL, the MIC50 (Escherichia coli) was > 256 µg/mL and the MIC (Escherichia coli) was > 256 µg/mL.
In the case of `COc1ccc(N2C(=O)C(CC(=O)N[C@@H]3C(=O)N4C(C(=O)[O-])=C(COC(C)=O)CS[C@H]34)C2c2ccccc2)cc1.[Na+]` (mixture of isomers), the MLD (Salmonella typhimurium) is reported as >256 µg/mL, the MIC50 (Salmonella typhimurium) is reported as > 256 µg/mL and the MIC (Salmonella typhimurium) is reported as > 256 µg/mL. For the same compound, the MLD (Bacillus subtilis) was “>=128 ug ml-1”, the MIC50 (Bacillus subtilis) was < 0.25 µg/mL and the MIC (Bacillus subtilis) was 0.75 µg/mL. The Activity (MRC5 [1]) was “Non-Toxic”, the MLD (Staphylococcus aureus) was >1.5 µg/mL and the MIC50 (Staphylococcus aureus) was < 0.25 µg/mL. For the same compound, the MIC (Staphylococcus aureus) was 1.5 µg/mL, the MLD (Escherichia coli) was >256 µg/mL and the MIC50 (Escherichia coli) was > 256 µg/mL. The MIC (Escherichia coli) was > 256 µg/mL.
`CC(=O)OCC1=C(C(=O)[O-])N2C(=O)[C@@H](NC(=O)CCCCCCCC3C(=O)N(c4ccccc4)C3c3ccccc3)[C@H]2SC1.[Na+]` (mixture of isomers) was tested, and the MLD (Salmonella typhimurium) was >256 µg/mL, the MIC50 (Salmonella typhimurium) was > 256 µg/mL and the MIC (Salmonella typhimurium) was > 256 µg/mL. For the same compound, the MLD (Bacillus subtilis) was >16 µg/mL, the MIC50 (Bacillus subtilis) was < 0.25 µg/mL and the MIC (Bacillus subtilis) was 0.75 µg/mL. The MLD (Staphylococcus aureus) was “>=1 ug ml-1”, the MIC50 (Staphylococcus aureus) was < 0.25 µg/mL and the MIC (Staphylococcus aureus) was 1 µg/mL. The MLD (Escherichia coli) was >256 µg/mL, the MIC50 (Escherichia coli) was > 256 µg/mL and the MIC (Escherichia coli) was > 256 µg/mL.
With `COc1ccc(N2C(=O)C(CCCCCCCC(=O)N[C@@H]3C(=O)N4C(C(=O)[O-])=C(COC(C)=O)CS[C@H]34)C2c2ccccc2)cc1.[Na+]` (mixture of isomers) the MLD (Salmonella typhimurium) was >256 µg/mL, the MIC50 (Salmonella typhimurium) was > 256 µg/mL and the MIC (Salmonella typhimurium) was > 256 µg/mL. For the same compound, the MLD (Bacillus subtilis) was “>=2 - 4 ug ml-1”, the MIC50 (Bacillus subtilis) was < 0.12 µg/mL and the MIC (Bacillus subtilis) was 0.25 µg/mL. For the same compound, the MLD (Staphylococcus aureus) was 0.25 µg/mL, the MIC50 (Staphylococcus aureus) was > 0.12 µg/mL and the MIC (Staphylococcus aureus) was < 0.25 µg/mL. For the same compound, the MLD (Escherichia coli) was >256 µg/mL, the MIC50 (Escherichia coli) was > 256 µg/mL and the MIC (Escherichia coli) was > 256 µg/mL. It also gave an Activity (MRC5 [2]) of 20%.
